# Results from ChEMBL document CHEMBL1122253, “Optically active catecholimidazolines: a study of steric interactions at alpha-adrenoreceptors” (1983).
# Species: Rattus norvegicus
# Assay: Relative value for maximum contraction (10e-5 = 1.0, phenylephrine) of rat aorta.
# Assay type: functional
# Procedure, shortened: (§1)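 Thoracic aorta: the 2-cm segment distal to the first intercostal artery, cut into strips at 75–80° to the lumen. Strips kept in PSS gassed with 95% O2/5% CO2 […], under 2-g tension with isometric force recording. After 1 h equilibration, one half-maximal phenylephrine challenge, then 1 h re-equilibration. Cumulative concentration-effect curves used about threefold steps, with washout and at least 1 h between curves.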
row,SMILES,IA
1,Cl.Oc1ccc(CC2=NC[C@H](Cc3ccccc3)N2)cc1O,1
2,CN1CCN=C1Cc1ccc(O)c(O)c1.Cl,0.85
3,Cl.Oc1ccc(CC2=NCCN2)cc1O,1
4,C[C@@H]1CN=C(Cc2ccc(O)c(O)c2)N1.Cl,0.74
5,CN1CC[N+](C)=C1Cc1ccc(O)c(O)c1.Cl.F[B-](F)(F)F,0.81
6,Cl.Oc1ccc([C@H](O)C2=NCCN2)cc1O,1
7,Cl.Oc1ccc(CC2=NC[C@@H](Cc3ccccc3)N2)cc1O,0.91
8,Cl.Oc1ccc([C@@H](O)C2=NCCN2)cc1O,1
9,C[C@H]1CN=C(Cc2ccc(O)c(O)c2)N1.Cl,1

# Species: Rattus norvegicus
# Assay: Negative Log of ED50 used to inhibit alpha adrenergic activity in rat aorta
# Assay type: functional
# Procedure, shortened: as §1
row,SMILES,pED50
1,CN1CCN=C1Cc1ccc(O)c(O)c1.Cl,5.84

# Species: Rattus norvegicus
# Assay: Negative Log of ED50 used to stimulate alpha adrenergic activity in rat aorta
row,SMILES,pED50
1,Cl.Oc1ccc(CC2=NC[C@H](Cc3ccccc3)N2)cc1O,4.33
2,Cl.Oc1ccc(CC2=NCCN2)cc1O,8.59
3,C[C@@H]1CN=C(Cc2ccc(O)c(O)c2)N1.Cl,6.29
4,CN1CC[N+](C)=C1Cc1ccc(O)c(O)c1.Cl.F[B-](F)(F)F,5.54
5,Cl.Oc1ccc([C@H](O)C2=NCCN2)cc1O,7.67
6,Cl.Oc1ccc(CC2=NC[C@@H](Cc3ccccc3)N2)cc1O,4.44
7,Cl.Oc1ccc([C@@H](O)C2=NCCN2)cc1O,8.59
8,C[C@H]1CN=C(Cc2ccc(O)c(O)c2)N1.Cl,6.32
